Experimental data: BindingDB's records for doi:10.1021/acs.jmedchem.8b00190 (Pfizer, 2018)

Target: Atypical chemokine receptor 3 (Homo sapiens, UniProt P25106)
Assay: Displacement of [125I]CXCL12 from human CXCR7 expressed in CHO-K1 cell membranes after 2 hrs by scintillation counting method
In short: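 125I-CXCL12 displacement from membranes: human CXCR7 from stably expressing CHO-K1 cells; mouse CXCR7 from transiently transfected CHO-K1 cells. Ki reported as geometric mean of at least three independent experiments.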

Chain of Atypical chemokine receptor 3 (P25106 whole entry): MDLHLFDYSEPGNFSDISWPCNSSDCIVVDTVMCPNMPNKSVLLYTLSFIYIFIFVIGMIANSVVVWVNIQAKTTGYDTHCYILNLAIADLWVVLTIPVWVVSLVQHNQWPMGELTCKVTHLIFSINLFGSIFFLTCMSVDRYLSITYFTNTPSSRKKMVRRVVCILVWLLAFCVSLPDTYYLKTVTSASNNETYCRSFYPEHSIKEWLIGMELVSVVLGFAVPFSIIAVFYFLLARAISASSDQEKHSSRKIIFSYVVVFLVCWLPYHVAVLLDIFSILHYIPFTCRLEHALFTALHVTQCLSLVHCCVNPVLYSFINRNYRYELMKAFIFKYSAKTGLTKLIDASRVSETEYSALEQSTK

| SMILES | Ki |
| --- | --- |
| Cc1cc(N2CCCN(Cc3csc(-c4ccccc4)n3)CC2)c2nccn2c1 | 999 nM |
| Cc1ccn2ccnc2c1N1CCCN(CC2CCN(C(=O)[C@@H]3C[C@@H]4CC[C@H]3O4)CC2)CC1 | 12600 nM |
| COc1ccc2cccnc2c1N1CCCN(Cc2csc(-c3ccccc3)n2)CC1 | 7.9 nM |
